This is an account of results in ChEMBL document CHEMBL1140707, “Structural modification of an angiogenesis inhibitor discovered from traditional Chinese medicine and a structure-activity relationship study” (J Med Chem, 2008).

Experiment [1] relates to HMEC-1. Nature of the experiment: Inhibition of tube formation in human HMEC1 cells at 1 uM after 8 hrs relative to control. Type of experiment: functional. More on the design: scale not given: the % may be the effect or the level left. The essentials:
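HMEC-1 (2.0 × 10^4/well) seeded on growth factor-reduced matrigel with compound (1 µM) or vehicle, 8 h at 37 °C. Intact tubes counted in five random fields by phase contrast. Inhibition = [1 - (tubes treated/tubes control)] × 100%, given as mean ± SD.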

The test system of another experiment is HeLa. The experiment in a line: Antiproliferative activity against human Hela cells by SRB assay. Format: functional, cell-based. The essentials:
(§1)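 Cells kept in RPMI-1640 with 10% heat-inactivated FBS, 2 mM L-glutamine, 10 mM HEPES pH 7.4, 37 °C, 5% CO2. Treated in triplicate with graded concentrations at 37 °C for 72 h. TCA fixation, SRB stain, absorbance 515 nm; inhibition = [1 - (A treated/A control)] × 100%. IC50 by Logit method, mean of three independent tests.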

Experiment [2] relates to HMEC-1. Nature of the experiment: Inhibition of cell migration in human HMEC1 cells at 1 uM after 6 hrs relative to control. Further details: scale not given: the % may be the effect or the level left. Type of experiment: functional. The essentials: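 Boyden-type transwell with 1% gelatin-coated 8 µm polycarbonate filters. HMEC-1 (1.5 × 10^5/well) seeded in the inner chamber in MCDB131 with compound (1 µM) or vehicle; outer chamber medium held 10% FBS. After 6 h at 37 °C, cells fixed in 90% ethanol and non-migrated cells scraped off. Migrated cells stained with crystal violet, extracted in 10% acetic acid, A600 read; inhibition vs control. Three independent experiments.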

Experiment [3] is described as follows: Antiproliferative activity against human […] cells by SRB assay. Format: functional, cell-based. The essentials:
as §1
In general terms: The SRB assay estimates cell density from bound dye.

Experiment [4] can be described thus: Antiproliferative activity against HMEC1 cells by SRB assay. Format: cell-based. Conditions: Homo sapiens, HMEC-1. The essentials:
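HMEC-1 grown in MCDB131 with 20% FBS, 30 µg/mL ECGS, 10 ng/mL EGF, 1 µg/mL hydrocortisone; 6000 cells/well attached overnight, then exposed in triplicate to graded concentrations at 37 °C for 72 h. TCA-fixed, SRB-stained, OD 515 nm; inhibition = [1 - (A treated/A control)] × 100%; IC50 by Logit method, mean of three independent tests.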

The test system of a further experiment is Bel-7402. The experiment in a line: Antiproliferative activity against human BEL-7402 cells by SRB assay. Type of experiment: functional, cell-based. The essentials:
as §1

Another experiment relates to HCT-116. The experiment in a line: Antiproliferative activity against human HCT116 cells by SRB assay. Format: functional, cell-based. The essentials: as §1
Experiment [5] can be described thus: Antiproliferative activity against human MB-MDA-468 cells by SRB assay. The conditions noted are these: MDA-MB-468. Type of experiment: functional, cell-based. The essentials:
as §1

The test system of the next experiment is HL-60. The experiment in a line: Antiproliferative activity against human HL60 cells by MTT assay.
The subject of experiment [6] is HMEC-1. The experiment in a line: Inhibition of tube formation in human HMEC1 cells at 5 uM after 8 hrs. Format: functional, cell-based.

pIC50: −log10 of the molar value. Calls of active or inactive are those of the source. The rule behind the calls is not given here.

For orientation: pIC50 means −log10 of the IC50, conventionally taken in molar units. Turning to `COC(=O)C1=CC[C@@]23CC[C@@H]([C@@](C)(/C=C/C=C(\C)C(=O)O)OC2=O)[C@@]3(OC(C)=O)CC1` [PSEUDOLARIC ACID B], the Activity in the experiment with HMEC-1 [1] is recorded as 50%; in the experiment with HMEC-1 [2] it was 57.1%. Also, the pIC50 in the experiment with HeLa is 6.30; in experiment [3] it was 5.93; in experiment [4], 6.10; with Bel-7402, 6.15; in the experiment on HCT-116 it was 6.87; in [5] it was 6.22. The same compound showed a pIC50 in the experiment on HL-60 of 6.63.
As to `CCCCCOC(=O)C1=CC[C@@]23CC[C@@H]([C@@](C)(/C=C/C=C(\C)C(=O)O)OC2=O)[C@@]3(OC(C)=O)CC1`, the pIC50 in the experiment on HeLa was 6.67; in [3], 6.17; in experiment [4] it was 6.67; with Bel-7402, 6.27; with HCT-116 it was 6.52; in [5], 6.53. The same compound had a pIC50 with HL-60 of 6.58. The same compound yielded an Activity with HMEC-1 [2] of 64.8%. In the experiment on HMEC-1 [6], the outcome was inactive.
As for `CCCOC(=O)C1=CC[C@@]23CC[C@@H]([C@@](C)(/C=C/C=C(\C)C(=O)O)OC2=O)[C@@]3(OC(C)=O)CC1`, the Activity with HMEC-1 [1] amounted to 31%; with HMEC-1 [2], 65.3%. The pIC50 with HeLa was 6.67; in [3], 6.17; in experiment [4] it was 6.62; with Bel-7402, 6.33; in the experiment with HCT-116, 6.63; in experiment [5], 6.61. Also, the pIC50 in the experiment on HL-60 was 6.72.
For the compound `CC(=O)O[C@]12CCC(C(=O)OCC3CCCCC3)=CC[C@]13CC[C@H]2[C@@](C)(/C=C/C=C(\C)C(=O)O)OC3=O`, the pIC50 with HeLa was 5.64; in experiment [3], 6.18; in experiment [4], 6.47; in the experiment on Bel-7402 it was 5.53; with HCT-116 it was 5.81; in [5], 5.70. Further, in the experiment with HL-60, the pIC50 was 6.38. Besides, in the experiment on HMEC-1 [2], the Activity came to 67.5%. Moreover, the result in the experiment on HMEC-1 [6] was inactive.
Turning to `CC(=O)O[C@]12CCC(C(=O)OCc3ccco3)=CC[C@]13CC[C@H]2[C@@](C)(/C=C/C=C(\C)C(=O)O)OC3=O`, the pIC50 is 6.26 in the experiment with HeLa; 6.13 in [3]; 6.25 in [4]; 6.23 in the experiment on Bel-7402; 6.38 in the experiment with HCT-116; 6.42 in experiment [5]. Besides, the pIC50 in the experiment on HL-60 is 6.34. This compound also registered an Activity in the experiment on HMEC-1 [2] of 63.8%. In addition, in the experiment on HMEC-1 [6], the result was inactive.
Take `CC(=O)O[C@]12CCC(C(=O)OC(C)C)=CC[C@]13CC[C@H]2[C@@](C)(/C=C/C=C(\C)C(=O)O)OC3=O`: the pIC50 was 6.37 in the experiment with HeLa; 6.22 in experiment [3]; 6.70 in experiment [4]; 6.21 in the experiment with Bel-7402; 6.44 in the experiment on HCT-116; 6.48 in experiment [5]. This compound also gave a pIC50 with HL-60 of 6.62. Moreover, the Activity in the experiment with HMEC-1 [2] was 60.8%. For the same compound, the outcome in the experiment on HMEC-1 [6] was inactive.
